SMILES strings stand for the structures. The source made the active and inactive calls. No cut-off for these calls is given here.

One series has as its system SUP-B15. In words: Antiproliferative activity against human SUP-B15 cells after 72 hrs by CellTiter-Glo luminescent cell viability assay. It counts as functional, cell-based. As to conditions: SUP-B15, 72 h. Background: ATP-based viability assays read luminescence as a measure of living cells.
Series [1] is described as follows: Selectivity index, ratio of CC50 for mouse J774 cells to IC50 for Leishmania donovani MHOM/IN/80/DD8 promastigotes. It counts as toxicity. The settings on record: read-out: Ratio CC50/IC50.
Series [2] concerns the target T1, GABA-A receptor; alpha-1/beta-2/gamma-2 (Homo sapiens) (UniProt P14867+P47870+P18507). In words: Modulation of recombinant wild type GABAA receptor alpha1beta2gamma2S (unknown origin) expressed in Xenopus laevis oocytes assessed as increase in GABA-evoked chloride current at 100 uM at -70 mV holding potential by two-microelectrode voltage clamp assay relative to control. It counts as cell-based. In short, it runs like this: (§1)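 Two-microelectrode voltage clamp at -70 mV on Xenopus laevis oocytes expressing α1β2γ2S GABA-A receptors. GABA EC5 (4-5 μM), set individually for each oocyte, applied for 20 s alone, then co-applied with compound at 10 or 100 μM. Potentiation of GABA-evoked current is reported. Dehydroabietic acid served as positive control. Mean ± SEM from at least three oocytes and two oocyte batches.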

A short description of series [3]: Selectivity index, ratio of CC50 for mouse J774 cells to IC50 for Leishmania amazonensis MHOM/Br/79/Mari promastigotes. It counts as toxicity. As to conditions: read-out: Ratio CC50/IC50.
In series [4] the test system is SW1573. Kind of series: Antiproliferative activity against human SW1573 cells after 48 hrs by SRB assay. It counts as functional. The settings on record: SW1573, 48 h.
The test system of series [5] is HeLa. Kind of series: Antiproliferative activity against human HeLa cells after 48 hrs by SRB assay. It counts as functional. On the technique in general: Sulforhodamine B stains cellular protein and so reports cell mass.
The test system of series [6] is NALM-6. In words: Induction of apoptosis in human NALM6 cells at 10 uM after 24 hrs by Annexin V-FITC/propidium iodide staining-based flow cytometric analysis. It counts as functional, cell-based. In short, it runs like this: (§2)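 Phosphatidylserine exposure read by Annexin V-FITC/propidium iodide flow cytometry; DNA content by PI staining for cell-cycle distribution.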
(In general: Flow cytometry measures light scatter and fluorescence of single cells or particles in a stream.)

Series [7] has as its system WiDr. Kind of series: Antiproliferative activity against human WiDr cells after 48 hrs by SRB assay. It counts as functional.
For series [8], the target named is T1, GABA-A receptor; alpha-1/beta-2/gamma-2 (Homo sapiens). Kind of series: Modulation of recombinant wild type GABAA receptor alpha1beta2gamma2S (unknown origin) expressed in Xenopus laevis oocytes assessed as increase in GABA-evoked chloride current at 10 uM at -70 mV holding potential by two-microelectrode voltage clamp assay relative to control. It counts as cell-based. In short, it runs like this:
as §1

Another series relates to Leishmania donovani. In words: Antileishmanial activity against Leishmania donovani MHOM/IN/80/DD8 promastigotes after 48 hrs by resazurin dye-based fluorometric analysis. It counts as functional, organism-based. As to conditions: Leishmania donovani, MHOM/IN/80/DD8, 48 h. In short, it runs like this:
(§3)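 The IC50 is taken as the compound concentration giving a 50% reduction in parasites, reported with SD.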

The subject of another series is BJ. Kind of series: Antiproliferative activity against human BJ cells after 72 hrs by CellTiter-Glo luminescent cell viability assay. It counts as ADME, cell-based.
In series [9] the test system is NALM-6. Kind of series: Cell cycle arrest in human NALM6 cells assessed as accumulation at G0/G1 phase at 10 uM after 24 hrs by propidium iodide staining-based flow cytometric analysis. It counts as functional. Put shortly: as §2
Another series has as its system Leishmania amazonensis. In words: Antileishmanial activity against Leishmania amazonensis MHOM/Br/79/Mari promastigotes after 48 hrs by resazurin dye-based fluorometric analysis. It counts as functional, organism-based. The settings on record: Leishmania amazonensis, MHOM/Br/79/Mari, 48 h; read-out: IC50. In short, it runs like this: as §3
The subject of a further series is Leishmania guyanensis. Kind of series: Antileishmanial activity against Leishmania guyanensis 141/93 promastigotes after 48 hrs by resazurin dye-based fluorometric analysis. It counts as functional, organism-based. As to conditions: Leishmania guyanensis, 141/93, 48 h; read-out: IC50. In short, it runs like this: as §3
The test system of series [10] is NALM-6. In words: Cell cycle arrest in human NALM6 cells assessed as accumulation at G2/M phase at 10 uM after 24 hrs by propidium iodide staining-based flow cytometric analysis. It counts as functional. In short, it runs like this: as §2
For series [11], the system named is NALM-6. In words: Antiproliferative activity against human NALM6 cells after 72 hrs by CellTiter-Glo luminescent cell viability assay. As to conditions: NALM-6, 72 h. It counts as functional, cell-based.
Series [12] deals with T47D. In words: Antiproliferative activity against human T47D cells after 48 hrs by SRB assay. It counts as functional.
The nature of series [13]: Cytotoxicity against mouse J774 cells assessed as reduction in cell viability after 48 hrs by resazurin dye-based fluorometric analysis. Put shortly: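 The CC50 is taken as the concentration giving a 50% reduction in cell viability of treated cultures compared with untreated cells.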
The next series deals with Leishmania infantum. In words: Antileishmanial activity against Leishmania infantum MCAN/ES/96/BCN150 promastigotes after 48 hrs by resazurin dye-based fluorometric analysis. It counts as functional, organism-based. As to conditions: Leishmania infantum, MCAN/ES/96/BCN150, 48 h; read-out: IC50. In short, it runs like this: as §3
Series [14] relates to KOPN-8. Kind of series: Induction of apoptosis in human KOPN8 cells assessed as late apoptotic cells at 20 uM after 32 hrs by Annexin V-FITC/propidium iodide staining-based flow cytometric analysis relative to control. It counts as functional.
For series [15], the system named is HBL-100. Kind of series: Antiproliferative activity against human HBL100 cells after 48 hrs by SRB assay. It counts as functional. As to conditions: HBL-100, 48 h.
Series [16] is described as follows: Selectivity index, ratio of CC50 for mouse J774 cells to IC50 for Leishmania infantum MCAN/ES/96/BCN150 promastigotes. It counts as toxicity. The settings on record: read-out: Ratio CC50/IC50.
The nature of series [17]: Selectivity index, ratio of CC50 for mouse J774 cells to IC50 for Leishmania guyanensis 141/93 promastigotes. As to conditions: read-out: Ratio CC50/IC50. It counts as toxicity.
For series [18], the system named is KOPN-8. Kind of series: Antiproliferative activity against human KOPN8 cells after 72 hrs by CellTiter-Glo luminescent cell viability assay. It counts as functional, cell-based. As to conditions: KOPN-8, 72 h.
Series [19] in a line: Antiproliferative activity against mouse leukemia cells overexpressing BCR/ABL after 72 hrs by CellTiter-Glo luminescent cell viability assay. It counts as functional, cell-based.
The next series concerns UoC-B1. Kind of series: Antiproliferative activity against human UOCB1 cells after 72 hrs by CellTiter-Glo luminescent cell viability assay. As to conditions: UoC-B1, 72 h. It counts as functional, cell-based.
The subject of series [20] is A549. Kind of series: Antiproliferative activity against human A549 cells after 48 hrs by SRB assay. The settings on record: A549, 48 h. It counts as functional.
For series [21], the system named is HBL-100. In words: Antiproliferative activity against human HBL100 cells. It counts as functional.
The test system of series [22] is T47D. In words: Antiproliferative activity against human T47D cells. It counts as functional.
The subject of series [23] is SW1573. Kind of series: Antiproliferative activity against human SW1573 cells. It counts as functional.
Series [24] relates to HeLa. In words: Antiproliferative activity against human HeLa cells. It counts as functional.
For series [25], the system named is WiDr. In words: Antiproliferative activity against human WiDr cells. It counts as functional.
Series [26] concerns A549. In words: Antiproliferative activity against human A549 cells. It counts as functional.

As to `COC(=O)[C@]1(C)CCC[C@]2(C)c3cc(OC(C)=O)c(C(C)C)cc3CC[C@@H]12`, the 50% effective concentration (EC50) (usually the concentration needed to bring the measured effect to its halfway point) in the series on SUP-B15 is 20.2 µM; in the series on BJ it was “Non-Toxic”; in the series with NALM-6 [11], 8.8 µM; in the series with KOPN-8 [18], 21 µM; in [19] it was 14.3 µM; with UoC-B1, more than 40 µM. Moreover, the selectivity ratio in series [1] is 3.3; in series [3] it was 8.2; in [16], 20.4; in series [17], 4.8. Further, the Activity in [2] was 26.3%; in [8] it was 5.1%; with KOPN-8 [14], more than 85%. In addition, the concentration for 50% growth inhibition (GI50) (in general, the concentration at which growth is held to half of that of the control) turned out to be 12 µM with SW1573 [4]; 4.4 µM in the series on HeLa [5]; 16 µM in the series with WiDr [7]; 14 µM in the series on T47D [12]; 15 µM in the series with HBL-100 [15]; 11 µM with A549 [20]. Besides, the result with NALM-6 [6] was inactive. The IC50 was 8.1 µM with Leishmania donovani (read-out: IC50); 8.12 µM with Leishmania donovani (read-out: log(1/IC50) (converted)); 3.2 µM with Leishmania amazonensis; 5.5 µM in the series on Leishmania guyanensis; 1.3 µM in the series on Leishmania infantum. In addition, the result in the series on NALM-6 [9] and in the series with NALM-6 [10] was Active. Besides, in series [13], the CC50 – broadly, the concentration that lowers cell viability or growth by half – at 48 h worked out at 26.5 µM.

On to `COC(=O)[C@]1(C)CCC[C@]2(C)c3ccc(C(C)C)cc3CC[C@@H]12` [METHYL DEHYDROABIETATE], for which the concentration for 50% growth inhibition (GI50) amounted to 19 µM with HBL-100 [21]; 16 µM in the series with T47D [22]; 22 µM with SW1573 [23]; 15 µM with HeLa [24]; 10 µM in the series with WiDr [25]; 15 µM in the series with A549 [26].

For `CN[C@@H]1C[C@H]2O[C@@](C)([C@@H]1OC)n1c3ccccc3c3c4c(c5c6ccccc6n2c5c31)C(=O)NC4` [STAUROSPORINE], the EC50 in the series with NALM-6 [11] is 1.4 µM; in series [19], 0.35 µM.

The values above are taken from ChEMBL document CHEMBL4316610, “Synthesis and Biological Studies of (+)-Liquiditerpenoic Acid A (Abietopinoic Acid) and Representative Analogues: SAR Studies” (J Nat Prod, 2019).
